Measured values collected from several papers.
Each line is one published result; the experiments were not run side by side.
Target: Cyclin-dependent kinase 9 (CDK9, Homo sapiens, UniProt P50750)

COc1ccc2c(c1)O[C@@H](c1ccc(OC)c(OC)c1)C[C@H]2NC(=O)C1(c2ccc3c(c2)OC(F)(F)O3)CC1 — remaining binding (cell-free assay, competition with immobilised ligand; 1 µM): 89%
C[C@@H]1CN(c2ccc3ncc(-c4ccc5[nH]nc(C6CC6)c5c4)n3n2)C[C@H](C)O1 — remaining binding (binding, competition with immobilised ligand; 0.5 µM): 78%
CS(=O)(=O)N1CCCC(NC(=O)[C@H](CCC2CCCCC2)NC(=O)c2ccc(CNc3ncnc4c3nnn4-c3ccccc3)cc2)C1 (some centres unmarked) — remaining binding (cell-free assay, competition with immobilised ligand; 0.1 µM): 87%
c1cnn2ncc(-c3ccnc(N4CCC45COC5)n3)c2c1 — remaining binding (binding; 1 µM): 93%
O=C(Nc1c[nH]nc1C(=O)NC1CCNCC1)c1cc(F)cc(F)c1 — remaining binding (binding, competition with immobilised ligand; 1 µM): 72%
CC1CCCN1c1nccc(-c2cnn3ncccc23)n1 (centres unmarked) — remaining binding (binding; 1 µM): 100%
COc1ccc2c(O[C@@H]3C[C@H]4C(=O)N[C@]5(C(=O)O)CC5/C=C\CCCCC[C@H](NC(=O)OC5CCCC5)C(=O)N4C3)cc(-c3csc(NC(=O)C(C)C)n3)nc2c1C (some centres unmarked) — remaining binding (cell-free assay, competition with immobilised ligand; 1 µM): 83%
CN(CCCC(F)(F)F)c1nccc(-c2cnn3ncccc23)n1 — remaining binding (binding; 1 µM): 100%
Cc1cnc(Nc2ccc(C(=O)N3CCC(N4CCCC4)CC3)cc2)nc1-c1cc2ccccc2s1 — remaining binding (binding, competition with immobilised ligand; 1 µM): 82%
CCN1CCN(Cc2ccc(C(=O)Nc3ccc(C)c(Oc4ccc5c(c4)CC(=O)N5)c3)cc2C(F)(F)F)CC1 — remaining binding (binding, competition with immobilised ligand; 1 µM): 100%
CCC(=O)N[C@H]1CC[C@@H](C(=O)N(C)c2ccc(-c3nc4ccccc4o3)cc2)C1 — remaining binding (cell-free assay, competition with immobilised ligand; 1 µM): 95%
c1cncc(-c2cccc(Nc3nccc(NC4CCCCC4)n3)c2)c1 — remaining binding (binding, competition with immobilised ligand; 10 µM): 63%
COc1cnc(Nc2cccc(S(N)(=O)=O)c2)nc1N1CCN(c2ccccc2)C(=O)C1 — remaining binding (binding, competition with immobilised ligand; 1 µM): 100%
NS(=O)(=O)c1cc(NC(=O)C2(c3ccccc3Cl)CC2)ccc1Oc1cccc(Cl)c1 — remaining binding (cell-free assay, competition with immobilised ligand; 1 µM): 78%
CN(c1nccc(-c2cnn3ncccc23)n1)C1CC1 — remaining binding (binding; 1 µM): 100%
COc1ncc2cc3ccccc3nc2c1C#N — remaining binding (cell-free assay, competition with immobilised ligand; 5 µM): 91%
C[C@@H]1CCN(c2nccc(-c3cnn4ncccc34)n2)C1 — remaining binding (binding; 1 µM): 87%
O=C(NCCCN1CCOCC1)c1ccc(Nc2ncc(Cl)c(-c3ccc(Cl)s3)n2)cc1 — remaining binding (binding, competition with immobilised ligand; 1 µM): 56%
Nc1c(C(=O)NCc2ccc(C(=O)NCCCC3CCCCC3)cc2)cnn1-c1ccccc1 — remaining binding (cell-free assay, competition with immobilised ligand; 0.1 µM): 100%
FC(F)(F)Oc1cccc(-c2cnc3ccc(-c4ccncc4)nn23)c1 — remaining binding (cell-free assay, competition with immobilised ligand; 5 µM): 89%
O=C(c1ccc(Nc2nccc(-c3cc4ccccc4s3)n2)cc1)N1CCC(N2CCCC2)CC1 — remaining binding (binding, competition with immobilised ligand; 1 µM): 85%
CO[C@H]1CC[C@H](CNc2ccc(S(=O)(=O)NC(=O)c3ccc(N4CCN(CC5=C(c6ccc(Cl)cc6)CC(C)(C)CC5)CC4)cc3Oc3cnc4[nH]ccc4c3)cc2[N+](=O)[O-])CC1 — remaining binding (cell-free assay, competition with immobilised ligand; 1 µM): 91%
CN(C)c1ncc(F)c(-c2cnn3ncccc23)n1 — remaining binding (binding; 1 µM): 100%
